Drawing on ChEMBL document CHEMBL3351406, “Synthesis and biological evaluation of the [d-MeAla(11)]-epimer of coibamide A” (Bioorg Med Chem Lett, 2015), this text covers IC50 for two compounds.

Common to all, as to assay type: functional, cell-based
Assay [1] in a line: Cytotoxicity against human HCT116 cells assessed as growth inhibition after 72 hrs by MTS assay. Conditions: HCT-116, 72 h. Put shortly:
(§1)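 Seeding per well: A549 500 cells (DMEM), HCT-116 5000 (McCoy's 5A), MCF-7 5000 (EMEM), B16 2000 (DMEM). All media had 10% FBS; cells kept at 37 °C, 5% CO2. Cells settled 6 h, then received compounds pre-diluted 250-fold from DMSO into medium, and were exposed 72 h. Wells were washed with phenol-red-free medium, given MTS for 40 min, and read at 490 nm absorbance.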

In assay [2] the test system is B16. Briefly: Cytotoxicity against mouse B16 cells assessed as growth inhibition after 72 hrs by MTS assay. The settings on record: B16, 72 h. A digest of the protocol:
as §1
In general terms: Tetrazolium dyes change colour on reduction, which living cells bring about.

For assay [3], the system named is MCF7. The experiment in a line: Cytotoxicity against human MCF7 cells assessed as growth inhibition after 72 hrs by MTS assay. Conditions: MCF7, 72 h. Put shortly: as §1
The test system of assay [4] is A549. The experiment in a line: Cytotoxicity against human A549 cells assessed as growth inhibition after 72 hrs by MTS assay. Conditions: A549, 72 h. Put shortly: as §1
The test system of assay [5] is SF-295. Briefly: Cytotoxicity against human SF295 cells assessed as growth inhibition after 72 hrs by MTT assay. Conditions: SF-295, 72 h. A digest of the protocol: (§2)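 Media: PC-3 in DMEM with 10% FBS, 2 mM L-glutamine and penicillin/streptomycin; SF-295, MDA-MB-231 and H292 in RPMI-1640 with 10% FBS, 2 mM L-glutamine, 1 mM pyruvate and penicillin/streptomycin. Cells were seeded at 3,000 per well 16 h before adding compound or DMSO vehicle, then kept 72 h at 5% CO2. Viability was measured by MTT, normalised to vehicle-treated cells as 100%.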

For assay [6], the system named is MDA-MB-231. The experiment in a line: Cytotoxicity against human MDA-MB-231 cells assessed as growth inhibition after 72 hrs by MTT assay. Conditions: MDA-MB-231, 72 h. A digest of the protocol: as §2
In assay [7] the test system is NCI-H292. Briefly: Cytotoxicity against human NCI-H292 cells assessed as growth inhibition after 72 hrs by MTT assay. Conditions: NCI-H292, 72 h. A digest of the protocol:
as §2

Assay [8] is described as follows: Cytotoxicity against human PC3 cells assessed as growth inhibition after 72 hrs by MTT assay. Conditions: PC-3, 72 h. Put shortly: as §2

Where a SMILES comes first, the peptide text is derived from it. Bridges are numbered along the chain shown (N, C = ends). [ ]: non-standard residue; d: D form. The star is where a group is joined. NMe2Val = CC(C)[C@@H](C(=O)*)N(C)C; NMeI = CC[C@H](C)[C@H](NC)C(=O)O; NMeT = CN[C@H](C(=O)O)[C@@H](C)O; NMeL = CN[C@@H](CC(C)C)C(=O)O; Hiv = CC(C)[C@H](O)C(=O)O; NMeS = CN[C@@H](CO)C(=O)O; NMeA = CN[C@@H](C)C(=O)O; dNMeA = CN[C@H](C)C(=O)O

The term IC50 denotes the concentration at which inhibition is half-maximal. On to `CC[C@H](C)[C@H]1C(=O)N[C@@H](C)C(=O)N(C)[C@@H](CC(C)C)C(=O)N[C@@H](Cc2ccc(OC)cc2)C(=O)N(C)[C@H](C)C(=O)O[C@H](C)[C@H](N(C)C(=O)[C@H](CC(C)C)N(C)C(=O)[C@H](COC)N(C)C(=O)[C@@H](OC(=O)[C@H](C(C)C)N(C)C)C(C)C)C(=O)N(C)[C@@H](COC)C(=O)N1C` (NMe2Val-[Hiv][NMeS](Me)[NMeL][NMeT][NMeS](Me)[NMeI]A[NMeL]Y(Me)[dNMeA]; ester 4-C), for which the IC50 in assay [1] turned out to be 44.6 nM; in assay [2], 54.4 nM; in assay [3], 48.6 nM; in assay [4], 19 nM; in assay [5] it was 816 nM; in assay [6], 545 nM. The IC50 in assay [7] was 610 nM; in assay [8] it was 424 nM.
For the compound `CC[C@H](C)[C@H]1C(=O)N[C@@H](C)C(=O)N(C)[C@@H](CC(C)C)C(=O)N[C@@H](Cc2ccc(OC)cc2)C(=O)N(C)[C@@H](C)C(=O)O[C@H](C)[C@H](N(C)C(=O)[C@H](CC(C)C)N(C)C(=O)[C@H](COC)N(C)C(=O)[C@@H](OC(=O)[C@H](C(C)C)N(C)C)C(C)C)C(=O)N(C)[C@@H](COC)C(=O)N1C` (NMe2Val-[Hiv][NMeS](Me)[NMeL][NMeT][NMeS](Me)[NMeI]A[NMeL]Y(Me)[NMeA]; ester 4-C), the 50% inhibitory concentration (IC50) in assay [5] was found to be 219 nM; in assay [6], 66 nM; in assay [7] it was 124 nM; in assay [8] it was 80 nM.
